High-throughput results from PubChem.
An excerpt weighted towards active compounds, which were near 3.5% of everything screened.
MrgX1 PAM: human MrgX1 positive allosteric modulation, primary screen; Q96LB2; MrgX1-HEK293, Fluo-4 calcium flux, FDSS; hits give high values; B-score at 10 µM; actives 0.63% (n = 310,000);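 active = plate-corrected calcium response at least 3 library SD above typical, normal starting fluorescence, not activating the receptor alone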;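 also: compound read alongside a low EC10 to EC30 dose of BAM8-22 agonist; peak minus trough fluorescence over baseline measured at the second addition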
Target sequence (Q96LB2 whole entry, looked up): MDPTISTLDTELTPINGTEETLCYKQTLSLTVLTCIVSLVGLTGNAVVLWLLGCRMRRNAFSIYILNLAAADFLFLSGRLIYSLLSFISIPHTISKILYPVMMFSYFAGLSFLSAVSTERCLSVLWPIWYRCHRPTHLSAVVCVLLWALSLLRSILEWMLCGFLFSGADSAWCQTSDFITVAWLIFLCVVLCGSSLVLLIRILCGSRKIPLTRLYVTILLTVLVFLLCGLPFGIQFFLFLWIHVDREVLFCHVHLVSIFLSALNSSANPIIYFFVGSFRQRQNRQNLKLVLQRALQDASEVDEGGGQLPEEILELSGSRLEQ
MrgX1 agonist: activates human MrgX1 receptor signaling | Q96LB2 | MrgX1-HEK293 cells, Fluo-4 calcium fluorescence, agonist mode; hits give high values | B-score at 10 µM | actives 0.44% (n = 310,000) | AID 588627;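 active = calcium response B-score plate-corrected fluorescence ratio at least 3 library SD, with starting fluorescence B-score inside 5 SD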
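Assay system: stable human MrgX1 HEK293 cell line. Quantity: 15,000 cells per well. Schedule: cells plated overnight, dye loaded 0.5 h 37 °C, 0.5 h room temperature. Detection: Fluo-4 NW calcium-flux fluorescence, kinetic read. Read-out basis: peak-minus-minimum fluorescence over baseline, converted to B scores. Control set: positive and negative control wells on each plate.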
RGS4 inh: inhibitors of human RGS4; P49798; HEK293 M3R/RGS4 inducible, Fluo-4 calcium flux; hits give high values; triggered by carbachol at its EC20; B-score at 10 µM; actives 0.45% (n = 310,000); AID 463165;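 active = B-score, a plate-corrected calcium signal, over three deviations above library mean, with baseline fluorescence within five deviations of library mean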;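 also: RGS4 expression induced by doxycycline in cells with stable M3 receptor; B-score is computed from the integrated fluorescence ratio over baseline after carbachol; higher B-score means a larger calcium signal and so more RGS4 inhibition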
MrgX1 antagonist: human MrgX1 receptor antagonism, primary screen; Q96LB2; MRGX1-HEK293 calcium flux, Fluo-4, BAM8-22 antagonism; hits give low values; B-score at 10 µM; actives 1.3% (n = 310,000); AID 588676;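 active = calcium-response B-score plate-corrected more than 3 library SD below zero, starting fluorescence within 5 deviations, no agonist response on first addition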;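 also: peak minus trough fluorescence over baseline after final BAM8-22 challenge near maximal dose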
RGS4 act: potentiators or activators of RGS4; B-score at 10 µM; actives 0.92% (n = 310,000); HEK293 M3R/inducible RGS4, carbachol calcium flux Fluo4; hits give low values;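 active = B-score of the integrated calcium signal more than 4 SD below the library mean, with starting fluorescence not abnormally high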;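 also: negative B-score means reduced calcium response which marks RGS4 activation or potentiation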
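System – HEK293 FlpIn-TREx cells, stable M3R, doxycycline-inducible RGS4 · Reagent – ECmax carbachol challenge · Times – compound preincubation 20 min at room temperature before agonist · Technique – Fluo4 fluorescence kinetic imaging of calcium · Measure – B score of integrated Fluo4 ratio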
RGS4 inh valid: validation of RGS4 inhibitors; shares compounds with RGS4 inh; HEK293 M3R/RGS4, carbachol calcium Fluo-4 fluorescence; carbachol added at its EC20; 0 = buffer wells, 100 = carbachol control; calcium response, % at 10 µM; actives 65% (n = 1,700); AID 492999;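 active = duplicate-averaged calcium response above the buffer-only control mean plus 5 SD of those controls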;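 also: integrated fluorescence ratio F max minus min over baseline F0; higher response in RGS4-induced cells means RGS4 inhibition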
M3R Ca ctr: non-induced cell nonspecific activity of RGS4 inhibitors. actives 20% (n = 1,900). HEK293 M3R non-induced, carbachol calcium Fluo-4; submaximal (EC20) carbachol stimulus; buffer wells 0%, carbachol control wells 100%. activity (percent), % at 10 µM. shares compounds with RGS4 inh; call rule not given here;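 also: RGS4 induction absent so cells express M3R without RGS4; higher means more calcium signal and flags a non-specific hit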
RGS4 inh ctr2: signal in non-induced cells without carbachol, RGS4 inhibitor counter-screen; shares compounds with RGS4 inh; HEK293 M3R/RGS4 non-induced, Fluo-4 calcium, no carbachol; normalised: buffer wells 0%, carbachol wells 100%; calcium response (agonist-mode artifact), % at 10 µM; actives 22% (n = 1,900);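 active = duplicate-averaged calcium rise in uninduced cells above buffer wells' mean plus 5 SD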
* hit, by the source's call; i = inactive; . = no result given.

SMILES	MrgX1 PAM	MrgX1 agonist	RGS4 inh	MrgX1 antagonist	RGS4 act	RGS4 inh valid	M3R Ca ctr	RGS4 inh ctr2
S=C(c1ccc(-c2cc(Cl)ccc2Cl)o1)N1CCCCC1	i	i	i	i	i	.	.	.
O=C(Oc1cccc2cccnc12)c1ccc(N2C(=O)C3C4CCC(C4)C3C2=O)cc1 (stereo not drawn)	i	i	i	i	i	.	i	7.0%*
COc1cc(/C=C2/C(=O)NN(c3ccccc3)C2=O)cc(Br)c1O	i	31.3*	5.72*	i	i	5.5%*	i	i
CCOC(=O)[C@@H]1[C@H]2COc3cc(OC)ccc3[C@@H]2N2C(=O)N(c3cccc(Cl)c3)C(=O)[C@@]12C	i	i	i	i	i	i	i	i
Cn1ncc(S(=O)(=O)Cc2ccccc2)c(Cl)c1=O	i	i	26.1*	i	i	42.5%*	i	i
Cc1ccc(-c2nc3cc(Br)cnc3nc2-c2ccc(C)cc2)cc1	i	i	i	i	i	.	.	.
Cc1cccc(-n2nc3c(c2NC(=O)C2CC2)CS(=O)(=O)C3)c1C	i	i	i	i	i	.	.	.
Fc1ccc(N2CCN(Cc3cn[nH]c3-c3ccccc3)CC2)cc1	i	i	i	i	i	.	i	i
CN(CC(=O)Nc1cccc(C#N)c1)Cc1ccc(Cl)cc1	i	i	i	i	i	.	.	.
COc1cc2c(cc1OC)-c1cc(NC3CCCC3)nc(=O)n1CC2	i	i	i	i	i	.	.	.
O=c1nc(N2CCOCC2)nc(N/N=C/c2ccc3c(c2)OCO3)[nH]1	i	i	i	i	i	.	.	.
O=C(NNC(=O)c1ccc(S(=O)(=O)N2CCCCC2)cc1)c1ccccc1	i	i	i	i	i	.	.	.
COc1ccc(C2(c3ccc(O)cc3O)CC(c3ccccc3Cl)NC(=S)N2)cc1 (stereo not drawn)	i	i	10.3*	i	i	35.5%*	i	i
CCCCn1c(SCC(=O)NC2CC(C)(C)NC(C)(C)C2)nc2cc(S(N)(=O)=O)ccc21	i	i	i	i	i	.	.	.
COc1ccc(-c2c(C)nc(N)nc2-c2ccc(OC)cc2O)cc1	i	i	i	i	i	.	.	.
COc1cccc(N/C=C/C(=O)c2ccc(OC)c(OC)c2)c1	i	i	i	i	i	.	.	.
CN1CCN(CC#CC(C)(O)C2CC3C=CC2C3)CC1 (stereo not drawn)	i	i	i	i	i	.	.	.
COc1cc(OC)c(N(C)C(=O)c2cc3c(s2)-c2ccccc2S(=O)(=O)C3)cc1Cl	i	i	17.1*	i	i	27.5%*	50.5%*	i
Cc1ccc(NC(=O)[C@@H]2CCC(=O)N2C2OC(=O)c3ccccc32)cc1Cl (stereo partly drawn)	i	i	i	i	i	.	.	.
O=C1Nc2ccc(Br)cc2C1Cc1ccccc1F (stereo not drawn)	i	i	5.76*	i	i	13.0%*	i	i
CCOC(=O)Cc1csc(NC(=O)c2cccs2)n1	i	i	i	i	i	.	.	.
Cc1cc(NC(=O)c2c(F)cccc2Cl)no1	i	i	i	i	i	.	.	.
COc1ccccc1CC(=O)Nc1nc(-c2ccc(F)c(F)c2)cs1	i	i	i	i	i	.	.	.
O=C(COc1ccc([N+](=O)[O-])cc1)NCCC1=CCCCC1	i	i	5.01*	i	i	i	i	i
COc1ccccc1OCc1ccc(C(=O)NN)cc1	i	i	i	i	i	.	.	.
